Data as given in ChEMBL document CHEMBL1130008, “Structure-based design of a potent, selective, and irreversible inhibitor of the catalytic domain of the erbB receptor subfamily of protein tyrosine kinases” (J Med Chem, 1997).

Tests used:
[1] = Affinity for mouse cyclic-AMP dependent Ser/Thr Kinase
[2] = molecular target: T1, Epidermal growth factor receptor (Homo sapiens, UniProt P00533); experiment: Inhibition of human erbB-1 receptor tyrosine kinase activity at 5 uM
Outline: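 A431-derived full-length erbB-1 was preincubated with 5 µM nucleoside without ATP, then assayed with 10 µM [32P]ATP and poly(Glu,Tyr) at 25 °C for 10 min; a TCA-precipitate count gave the read-out. Reversibility was tested by treating with 1 mM dithiothreitol.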

[3] = molecular target: T1, Epidermal growth factor receptor; experiment: (§1) Rate constant for inactivation of erbB-1 receptor of A431 human epidermoid carcinoma cells; format: cell-based, A-431
Outline: (§2)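 A431 full-length erbB-1 preincubated with 0.1–25 µM nucleoside in kinase buffer lacking ATP for 1, 5, 15 or 30 min. 10 µM [32P]ATP then started a 10 min, 25 °C poly(Glu,Tyr) phosphorylation. Activity as % of control on semilog plots gave pseudo-first-order constants, fitted hyperbolically against concentration. Run in duplicate.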

[4] = molecular target: T1, Epidermal growth factor receptor; experiment: Saturation rate constant for complex formation with human erbB-1 receptor; outline: as §2
[5] = molecular target: T1, Epidermal growth factor receptor; experiment: as §1; format: cell-based; settings: A-431; outline: as §2
[6] = molecular target: T1, Epidermal growth factor receptor; experiment: Second order rate constant for inactivation of erbB-1 receptor of A431 human epidermoid carcinoma cells; format: cell-based; settings: A-431; outline: as §2
[7] = molecular target: Receptor tyrosine-protein kinase erbB-2 (Homo sapiens, UniProt P04626); experiment: Inhibition of human erbB-2 receptor tyrosine kinase
[8] = molecular target: Fibroblast growth factor receptor (Homo sapiens) (UniProt P22607+P11362+P22455+P21802); experiment: Inhibition of human fibroblast growth factor receptor (FGF) at 50 uM (no effect); format: protein assay
[9] = molecular target: Insulin receptor (Homo sapiens) (UniProt P06213); experiment: Inhibition of human insulin receptor tyrosine kinase at 50 uM (no effect)
[10] = molecular target: Platelet-derived growth factor receptor beta (Homo sapiens) (UniProt P09619); experiment: Inhibition of human Platelet-derived growth factor receptor at 50 uM (no effect)
[11] = molecular target: T1, Epidermal growth factor receptor; experiment: Half life for inactivation of erbB-1 receptor; outline: as §2
[12] = molecular target: T1, Epidermal growth factor receptor; experiment: Inhibition of erbB-1 receptor tyrosine kinase from A431 human epidermoid carcinoma cells; format: cell-based, A-431
Outline: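 Full-length erbB-1 purified from A431 cell lysate by anti-EGF-receptor antibody affinity resin and eluted with EGF. Run at 25 °C for 10 min, stopped with TCA, precipitate counted by scintillation.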

Sequence of Receptor tyrosine-protein kinase erbB-2 (P04626 whole entry): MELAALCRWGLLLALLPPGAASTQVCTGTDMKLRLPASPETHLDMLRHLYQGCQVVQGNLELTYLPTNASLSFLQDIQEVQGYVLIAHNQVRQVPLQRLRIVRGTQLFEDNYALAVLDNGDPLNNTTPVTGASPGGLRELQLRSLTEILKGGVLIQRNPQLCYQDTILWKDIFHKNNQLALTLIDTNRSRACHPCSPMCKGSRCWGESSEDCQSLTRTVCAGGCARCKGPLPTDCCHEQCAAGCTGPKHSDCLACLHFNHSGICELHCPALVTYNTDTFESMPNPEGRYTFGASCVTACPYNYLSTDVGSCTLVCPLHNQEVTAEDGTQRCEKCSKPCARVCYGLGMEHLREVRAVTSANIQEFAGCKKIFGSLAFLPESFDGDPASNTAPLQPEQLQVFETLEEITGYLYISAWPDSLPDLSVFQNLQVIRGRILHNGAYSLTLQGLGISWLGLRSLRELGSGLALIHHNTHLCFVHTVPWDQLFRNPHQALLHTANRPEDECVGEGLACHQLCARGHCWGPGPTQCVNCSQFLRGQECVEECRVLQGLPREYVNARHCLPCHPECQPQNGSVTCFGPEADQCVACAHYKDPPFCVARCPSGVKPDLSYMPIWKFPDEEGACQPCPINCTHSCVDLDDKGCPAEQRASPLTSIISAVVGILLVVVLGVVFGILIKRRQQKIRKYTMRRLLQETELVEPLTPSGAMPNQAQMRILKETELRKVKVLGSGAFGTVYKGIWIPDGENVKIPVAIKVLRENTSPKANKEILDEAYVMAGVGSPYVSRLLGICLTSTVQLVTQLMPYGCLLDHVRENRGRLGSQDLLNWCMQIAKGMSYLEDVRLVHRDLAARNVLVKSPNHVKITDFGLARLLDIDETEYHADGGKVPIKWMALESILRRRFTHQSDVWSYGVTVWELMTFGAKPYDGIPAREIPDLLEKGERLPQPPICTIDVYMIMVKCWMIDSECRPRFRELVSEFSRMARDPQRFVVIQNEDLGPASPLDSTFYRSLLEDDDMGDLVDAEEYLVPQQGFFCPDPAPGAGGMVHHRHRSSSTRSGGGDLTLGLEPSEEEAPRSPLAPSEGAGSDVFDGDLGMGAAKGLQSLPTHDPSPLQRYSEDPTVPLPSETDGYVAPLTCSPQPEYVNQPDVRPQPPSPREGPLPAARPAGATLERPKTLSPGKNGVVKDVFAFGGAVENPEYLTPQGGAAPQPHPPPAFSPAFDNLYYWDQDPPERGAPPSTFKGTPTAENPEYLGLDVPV
Sequence of Insulin receptor (Homo sapiens) (P06213 28-758 limits assumed): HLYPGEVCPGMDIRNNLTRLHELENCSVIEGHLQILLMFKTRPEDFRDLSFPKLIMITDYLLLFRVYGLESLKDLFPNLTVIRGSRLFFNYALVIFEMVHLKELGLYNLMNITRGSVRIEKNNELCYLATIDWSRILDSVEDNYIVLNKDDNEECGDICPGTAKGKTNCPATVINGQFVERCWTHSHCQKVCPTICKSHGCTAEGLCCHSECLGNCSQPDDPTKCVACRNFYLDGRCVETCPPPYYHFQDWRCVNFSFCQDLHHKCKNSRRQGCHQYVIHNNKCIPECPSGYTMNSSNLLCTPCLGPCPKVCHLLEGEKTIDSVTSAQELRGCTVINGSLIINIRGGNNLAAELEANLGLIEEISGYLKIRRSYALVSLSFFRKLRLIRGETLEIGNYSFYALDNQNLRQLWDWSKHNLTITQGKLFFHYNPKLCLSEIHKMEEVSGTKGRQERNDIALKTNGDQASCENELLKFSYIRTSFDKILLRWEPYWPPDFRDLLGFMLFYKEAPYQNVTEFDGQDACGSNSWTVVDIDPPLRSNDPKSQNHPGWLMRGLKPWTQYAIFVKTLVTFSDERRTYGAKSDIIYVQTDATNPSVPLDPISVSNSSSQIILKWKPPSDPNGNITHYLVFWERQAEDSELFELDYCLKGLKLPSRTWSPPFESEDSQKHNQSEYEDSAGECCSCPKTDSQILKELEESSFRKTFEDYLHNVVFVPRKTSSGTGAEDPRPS
Sequence of Insulin receptor (Homo sapiens) (P06213 763-1382 limits assumed): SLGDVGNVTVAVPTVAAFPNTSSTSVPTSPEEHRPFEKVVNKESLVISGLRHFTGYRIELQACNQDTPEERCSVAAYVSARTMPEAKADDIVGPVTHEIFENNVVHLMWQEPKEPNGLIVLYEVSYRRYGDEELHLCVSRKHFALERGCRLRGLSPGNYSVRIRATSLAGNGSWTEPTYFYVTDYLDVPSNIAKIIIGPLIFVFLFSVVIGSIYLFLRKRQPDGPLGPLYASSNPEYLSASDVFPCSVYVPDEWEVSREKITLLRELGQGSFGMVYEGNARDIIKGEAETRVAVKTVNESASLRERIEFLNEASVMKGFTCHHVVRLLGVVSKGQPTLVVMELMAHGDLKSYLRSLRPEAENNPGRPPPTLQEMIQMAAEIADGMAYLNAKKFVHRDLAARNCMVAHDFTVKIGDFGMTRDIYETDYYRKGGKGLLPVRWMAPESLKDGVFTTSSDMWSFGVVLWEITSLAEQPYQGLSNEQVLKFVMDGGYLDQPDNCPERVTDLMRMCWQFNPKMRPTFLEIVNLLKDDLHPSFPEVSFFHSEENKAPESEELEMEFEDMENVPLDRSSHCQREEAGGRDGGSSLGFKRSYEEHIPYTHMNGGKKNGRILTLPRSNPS
Sequence of Platelet-derived growth factor receptor beta (Homo sapiens) (P09619 whole entry): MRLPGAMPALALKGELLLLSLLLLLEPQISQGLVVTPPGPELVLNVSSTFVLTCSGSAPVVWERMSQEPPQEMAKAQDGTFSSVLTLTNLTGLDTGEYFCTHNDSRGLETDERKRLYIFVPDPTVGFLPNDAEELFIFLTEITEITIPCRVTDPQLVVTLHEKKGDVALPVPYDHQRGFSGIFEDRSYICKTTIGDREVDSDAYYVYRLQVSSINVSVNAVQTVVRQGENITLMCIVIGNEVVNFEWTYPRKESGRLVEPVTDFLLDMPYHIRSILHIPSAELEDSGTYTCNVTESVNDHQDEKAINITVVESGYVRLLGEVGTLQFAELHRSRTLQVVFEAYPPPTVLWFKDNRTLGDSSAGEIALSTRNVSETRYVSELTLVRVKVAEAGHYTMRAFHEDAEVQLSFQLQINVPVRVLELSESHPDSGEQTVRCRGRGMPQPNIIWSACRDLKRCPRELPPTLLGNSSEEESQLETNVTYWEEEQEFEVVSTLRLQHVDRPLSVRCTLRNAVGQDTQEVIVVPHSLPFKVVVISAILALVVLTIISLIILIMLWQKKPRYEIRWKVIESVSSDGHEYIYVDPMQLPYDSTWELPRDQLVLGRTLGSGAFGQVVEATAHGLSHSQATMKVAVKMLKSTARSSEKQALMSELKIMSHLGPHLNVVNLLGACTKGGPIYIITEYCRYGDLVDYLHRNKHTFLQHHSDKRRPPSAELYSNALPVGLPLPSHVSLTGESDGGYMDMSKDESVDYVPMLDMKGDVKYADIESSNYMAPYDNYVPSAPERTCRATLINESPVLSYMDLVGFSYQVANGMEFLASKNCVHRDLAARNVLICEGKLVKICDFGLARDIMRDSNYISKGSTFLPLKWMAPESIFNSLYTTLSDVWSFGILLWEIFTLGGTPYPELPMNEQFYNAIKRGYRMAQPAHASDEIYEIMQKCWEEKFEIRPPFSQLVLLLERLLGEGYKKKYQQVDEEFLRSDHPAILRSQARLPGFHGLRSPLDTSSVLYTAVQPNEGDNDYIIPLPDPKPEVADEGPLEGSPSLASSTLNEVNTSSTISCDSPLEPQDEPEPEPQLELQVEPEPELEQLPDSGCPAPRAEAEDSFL

Row | Kd [1] | inhibition [2] | Kd [3] | KS [4] | kmax [5] | kmax/KS [6] | IC50 [7] | Concentration [8] | Concentration [9] | Concentration [10] | T1/2 [11] | IC50 [12] | Compound
1 | 10 µM | – | – | – | – | – | – | – | – | – | – | – | Nc1ncnc2c1ncn2[C@@H]1O[C@H](COP(=O)(O)OP(=O)(O)O)[C@@H](O)[C@H]1O [ADENOSINE DIPHOSPHATE]
2 | – | 70% | 1 µM | 1 µM | 0.0023 s⁻¹ | 2000 M⁻¹ s⁻¹ | 45 µM | 50 µM | 50 µM | 50 µM | 5 min | – | Nc1ncnc2c1ncn2[C@@H]1O[C@H](CO)[C@@H](O)[C@H]1S
3 | 35 µM | – | – | – | – | – | ~1600 µM | 50 µM | 50 µM | 50 µM | – | 195 µM | Nc1ncnc2c1ncn2[C@@H]1O[C@H](CO)[C@@H](O)[C@H]1O [ADENOSINE]

Row | Compound | Kd [1] | inhibition [2] | Kd [3] | KS [4] | kmax [5] | kmax/KS [6] | IC50 [7] | Concentration [8] | Concentration [9] | Concentration [10] | T1/2 [11] | IC50 [12]
4 | Nc1ncnc2c1ncn2[C@@H]1O[C@H](COP(=O)(O)OP(=O)(O)OP(=O)(O)O)[C@@H](O)[C@H]1O [ADENOSINE TRIPHOSPHATE] | 10 µM | – | – | – | – | – | – | – | – | – | – | –
